The text below walks through data of ChEMBL document CHEMBL4406830, “Galloyl esters of trans-stilbenes are inhibitors of FASN with anticancer activity on non-small cell lung cancer cells” (Eur J Med Chem, 2019).

One experiment deals with A549. Briefly: Antiproliferative activity against human A549 cells expressing FASN assessed as reduction in cell viability after 72 hrs by MTS assay. It is filed as functional, cell-based. The note with it: A549, 72 h. An outline of the steps:
(§1)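 ATCC-sourced cells. H1299, H1650, H1703 and PC-9 were grown in RPMI 1640 with 10% FBS. A549 was grown in high-glucose DMEM with 10% FBS and 1 mM pyruvate. SAEC was grown in BEGM. Cells were seeded at 3 × 10^3 per well (H1650 3.5 × 10^3) and left to attach overnight. Serial dilutions from DMSO stocks were added, 0.1% DMSO final, for 72 h at 37 °C, 5% CO2. Medium was replaced, MTS added, and A490 read after 2 h. IC50 was taken from % viability versus log concentration, 3 experiments.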

A further experiment deals with NCI-H1299. Briefly: Antiproliferative activity against human NCI-H1299 cells expressing FASN assessed as reduction in cell viability after 72 hrs by MTS assay. The format is functional, cell-based. The note with it: NCI-H1299, 72 h. An outline of the steps:
as §1
For orientation: Tetrazolium assays rely on reduction of a dye to a coloured formazan, in cell work by metabolically active cells.

In experiment [1] the target is Fatty acid synthase (Homo sapiens) (UniProt P49327). Briefly: Inhibition of FASN in human PC9 cells harboring FASN expression and EGFR delE746-A750 mutant assessed as disruption of AKT/FASN positive feedback loop by measuring decrease in FASN expression at 1 uM after 48 hrs by Western immunoblot based densitometric assay relative to control. It is filed as cell-based. The method in brief: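 PC-9 or H1703 cells were seeded at 8 × 10^5 per 100 mm dish and treated for 48 h at 1 or 5 µM (or 5, 50 and 100 µM). RIPA lysates were BCA-quantified and run on 8% SDS-PAGE, then transferred to PVDF. Blots were probed for FASN, AKT, phospho-AKT S473 and GAPDH and detected by ECL. Bands were quantified by densitometry and normalised to vehicle control.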
Chain of Fatty acid synthase (Homo sapiens) (P49327 whole entry, looked up): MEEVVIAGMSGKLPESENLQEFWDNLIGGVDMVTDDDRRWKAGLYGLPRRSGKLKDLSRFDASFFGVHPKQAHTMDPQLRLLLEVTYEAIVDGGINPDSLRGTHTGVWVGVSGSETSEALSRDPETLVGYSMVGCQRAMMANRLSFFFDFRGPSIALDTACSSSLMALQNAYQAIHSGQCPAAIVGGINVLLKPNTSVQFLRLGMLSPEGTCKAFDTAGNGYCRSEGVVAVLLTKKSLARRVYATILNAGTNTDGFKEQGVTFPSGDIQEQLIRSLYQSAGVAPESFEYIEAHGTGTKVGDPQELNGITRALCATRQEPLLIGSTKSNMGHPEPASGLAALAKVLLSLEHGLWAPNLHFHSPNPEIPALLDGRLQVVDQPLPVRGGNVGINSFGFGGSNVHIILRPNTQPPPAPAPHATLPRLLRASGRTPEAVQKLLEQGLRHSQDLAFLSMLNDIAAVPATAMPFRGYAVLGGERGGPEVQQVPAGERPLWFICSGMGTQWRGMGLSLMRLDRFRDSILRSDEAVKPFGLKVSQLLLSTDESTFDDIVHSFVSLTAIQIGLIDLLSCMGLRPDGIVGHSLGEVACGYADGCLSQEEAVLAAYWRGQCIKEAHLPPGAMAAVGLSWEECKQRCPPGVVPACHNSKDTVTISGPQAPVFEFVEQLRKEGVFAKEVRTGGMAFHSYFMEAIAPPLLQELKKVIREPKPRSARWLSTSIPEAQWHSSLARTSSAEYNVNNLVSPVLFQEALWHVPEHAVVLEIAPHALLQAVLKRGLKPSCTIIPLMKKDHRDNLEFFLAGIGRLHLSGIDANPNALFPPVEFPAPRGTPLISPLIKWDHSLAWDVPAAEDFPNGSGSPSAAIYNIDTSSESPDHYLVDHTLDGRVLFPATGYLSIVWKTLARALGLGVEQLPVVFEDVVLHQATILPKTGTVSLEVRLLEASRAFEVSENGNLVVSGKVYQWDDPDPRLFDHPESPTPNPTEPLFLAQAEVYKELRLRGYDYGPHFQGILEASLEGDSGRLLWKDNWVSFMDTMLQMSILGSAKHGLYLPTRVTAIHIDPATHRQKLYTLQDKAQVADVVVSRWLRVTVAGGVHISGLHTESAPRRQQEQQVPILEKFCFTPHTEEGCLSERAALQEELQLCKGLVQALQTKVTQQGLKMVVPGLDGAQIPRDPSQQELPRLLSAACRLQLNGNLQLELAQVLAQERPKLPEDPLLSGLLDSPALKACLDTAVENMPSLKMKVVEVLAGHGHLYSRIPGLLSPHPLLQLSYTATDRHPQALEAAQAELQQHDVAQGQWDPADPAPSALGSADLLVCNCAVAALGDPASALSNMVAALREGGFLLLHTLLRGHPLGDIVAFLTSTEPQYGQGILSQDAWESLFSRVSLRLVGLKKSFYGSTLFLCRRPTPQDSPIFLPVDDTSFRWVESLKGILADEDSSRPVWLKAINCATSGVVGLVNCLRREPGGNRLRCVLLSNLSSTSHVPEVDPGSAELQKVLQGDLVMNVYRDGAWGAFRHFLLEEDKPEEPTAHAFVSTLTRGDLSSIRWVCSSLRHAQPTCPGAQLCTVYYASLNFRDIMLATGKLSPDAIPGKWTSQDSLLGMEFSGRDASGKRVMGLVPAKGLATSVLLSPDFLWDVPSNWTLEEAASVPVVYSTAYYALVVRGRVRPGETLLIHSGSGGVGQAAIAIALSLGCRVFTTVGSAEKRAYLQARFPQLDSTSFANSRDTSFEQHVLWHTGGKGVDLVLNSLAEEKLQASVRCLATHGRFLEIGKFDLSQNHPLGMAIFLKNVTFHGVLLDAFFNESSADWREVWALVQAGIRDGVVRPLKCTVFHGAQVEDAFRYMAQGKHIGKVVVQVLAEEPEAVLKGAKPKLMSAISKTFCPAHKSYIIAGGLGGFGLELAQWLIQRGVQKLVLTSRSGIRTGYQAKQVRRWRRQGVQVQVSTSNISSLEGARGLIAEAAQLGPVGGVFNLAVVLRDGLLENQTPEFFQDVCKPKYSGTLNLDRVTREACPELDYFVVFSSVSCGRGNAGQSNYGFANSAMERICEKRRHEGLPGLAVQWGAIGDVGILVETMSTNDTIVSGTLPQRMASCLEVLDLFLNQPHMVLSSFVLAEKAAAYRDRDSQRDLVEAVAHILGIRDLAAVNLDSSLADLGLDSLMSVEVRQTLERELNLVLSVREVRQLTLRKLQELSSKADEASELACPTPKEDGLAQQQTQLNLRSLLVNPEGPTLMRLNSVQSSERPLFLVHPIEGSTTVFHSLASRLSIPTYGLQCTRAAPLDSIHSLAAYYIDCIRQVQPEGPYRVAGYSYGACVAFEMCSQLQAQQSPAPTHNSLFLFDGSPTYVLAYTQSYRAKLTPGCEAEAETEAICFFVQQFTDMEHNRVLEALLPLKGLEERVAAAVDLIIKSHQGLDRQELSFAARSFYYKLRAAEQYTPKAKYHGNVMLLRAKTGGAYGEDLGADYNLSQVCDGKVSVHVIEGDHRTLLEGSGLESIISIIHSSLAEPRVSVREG

Molecules are shown by their SMILES.

Usually IC50 stands for the midpoint of a concentration-inhibition curve. With `O=C(Oc1ccc(/C=C/c2ccc(OC(=O)c3cc(O)c(O)c(O)c3)cc2)cc1)c1cc(O)c(O)c(O)c1`, the IC50 in the experiment on A549 came to 2100 nM; with NCI-H1299, 3300 nM. In addition, in experiment [1], the Ratio was determined as 0.92.
The matching figures for `O=C(Oc1ccc(/C=C/c2cccc(OC(=O)c3cc(O)c(O)c(O)c3)c2)cc1)c1cc(O)c(O)c(O)c1`: 2300 nM, 3100 nM and 0.86.
